According to paper PMC3775715 (Chemistry & biology, 2012):

Key:
A549 cells = test: Metabolomics of steady-state metabolite levels in A549 cells; type: cell-based, human; conditions: 24 hr, 0.5 uM for 9
recombinant PKM2 = recombinant PKM2 (Homo sapiens, UniProt P14618); test: Biochemical activity assay against recombinant PKM2; conditions: for reactivation of PKM2 inhibited by phenylalanine: PKM2 preincubated with phenylalanine for 30 min
Summary of the method: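 Recombinant PKM2 was preincubated with phenylalanine for 30 min. Test compound or FBP was then added for 30 min, after which pyruvate kinase activity was measured.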

recombinant PKM2, sequence (P14618 whole entry): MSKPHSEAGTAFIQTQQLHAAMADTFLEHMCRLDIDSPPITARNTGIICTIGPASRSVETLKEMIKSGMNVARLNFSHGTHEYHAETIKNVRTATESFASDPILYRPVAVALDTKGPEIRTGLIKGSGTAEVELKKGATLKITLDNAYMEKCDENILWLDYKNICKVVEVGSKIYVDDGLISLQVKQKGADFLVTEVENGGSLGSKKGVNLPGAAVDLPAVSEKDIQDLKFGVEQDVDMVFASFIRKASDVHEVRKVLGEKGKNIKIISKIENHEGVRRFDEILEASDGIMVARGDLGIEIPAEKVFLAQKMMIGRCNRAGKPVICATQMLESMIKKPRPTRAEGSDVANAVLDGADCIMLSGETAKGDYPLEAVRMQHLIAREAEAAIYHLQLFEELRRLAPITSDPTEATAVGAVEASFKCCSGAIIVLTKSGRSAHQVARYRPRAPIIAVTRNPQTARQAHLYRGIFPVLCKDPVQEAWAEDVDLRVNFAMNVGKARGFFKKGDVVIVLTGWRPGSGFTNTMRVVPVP

Compound | changes in steady-state metabolite levels (A549 cells) | reactivation of PKM2 inhibited by phenylalanine (recombinant PKM2) | change in potency for PKM2 inhibited with phenylalanine (recombinant PKM2; PKM2 inhibited with phenylalanine)
CCCCS(=N)(=O)CC[C@H](N)C(=O)O (stereo partly shown) [BSO, buthionine sulfoxime] | induced robust changes in steady-state metabolite pools | – | –
O=C(COP(=O)(O)O)[C@@H](O)[C@H](O)[C@H](O)COP(=O)(O)O [FBP, fructose 1,6-bisphosphate] | – | partially reactivate PKM2 to the low basal level of activity | –
N[C@@H](CO)C(=O)O [Serine, serine] | – | partially restore the activity of PKM2 | eight times loss in potency
